Test results taken from article PMC6996349 (Hepatology Communications, 2019).

Experiments:
[1] = test system: ob/ob mice; assay: Glucose metabolism and insulin resistance in ob/ob mice; format: in vivo; conditions: for Glucose metabolism, effect: fenofibrate 100, pioglitazone 30 mg/kg/d in diet
How it was run: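 Male ob/ob mice aged 6-8 weeks, n = 10/group, either untreated or given test compound at 135 mg/kg/d in the diet for 5 weeks. Reference-agent groups were also dosed in the diet. Blood glucose, insulin, HbA1c and HOMA-IR were measured after 4 weeks on tail-vein EDTA blood taken after a 4-h fast. Body weight was recorded between 8 and 9 am. Mean ± SEM; Kruskal-Wallis then Mann-Whitney U.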

[2] = test system: NASH patients; conditions: PIVENS study; cited from earlier work
[3] = test system: subjects with elevated triglycerides; conditions: 4 g/day oral; cited from earlier work
[4] = test system: NASH patients; conditions: 1.8 or 2.7 g/day, 1 year; cited from earlier work
[5] = test system: APOE*3Leiden.CETP mice; assay: Hepatic lipotoxic lipid species; format: in vivo; conditions: 20 weeks, versus control
How it was run: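 Male APOE*3Leiden.CETP mice aged 8-15 weeks on a high-fat diet (24% wt/wt lard, 1% wt/wt cholesterol), n = 12/group. Mice received daily corn-oil vehicle gavage or test compound at 112 mg/kg/d by oral gavage for 20 weeks, starting with the diet. Harvested livers underwent lipidomics and reduced/oxidized glutathione assays. Mean ± SEM; Kruskal-Wallis then Mann-Whitney U.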

[6] = test system: APOE*3Leiden.CETP mice; format: in vivo
How it was run: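 High-fat/cholesterol-fed male APOE*3Leiden.CETP mice aged 8-15 weeks, n = 12/group, given corn-oil vehicle or test compound at 112 mg/kg/d by daily oral gavage for 20 weeks. Liver cross sections were stained with H&E or sirius red and scored with an adapted human NASH grading system. Hepatic lipids were determined biochemically. Body weight was monitored regularly. Mean ± SEM; nonparametric group comparisons.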

[7] = 20 weeks, icosabutate 112 mg/kg/d, rosiglitazone 13 mg/kg/d

CCc1ccc(CCOc2ccc(CC3SC(=O)NC3=O)cc2)nc1 (stereo not shown) [pioglitazone]
Plasma adiponectin, increase versus control ([1]; after 4 weeks of treatment): 4.5 fold
HOMA‐IR, change versus control ([1]; after 4 weeks of treatment, icosabutate 135, pioglitazone 30 mg/kg/d): −97%
Glucose metabolism, effect [1]: also improved glucose metabolism
Fibrosis, effect [2]: without change
Lobular inflammation, effect [2]: improvements

CC/C=C\C/C=C\C/C=C\C/C=C\C/C=C\CCCC(=O)OCC [EPA ethyl ester, eicosapentaenoic acid (EPA) ethyl ester]
Major adverse cardiovascular events, effect [3]: markedly reduce
Effect on liver histology [4]: no effect

CN(CCOc1ccc(CC2SC(=O)NC2=O)cc1)c1ccccn1 (stereo not shown) [rosiglitazone]
Hepatic GSH:GSSG ratio, effect [5]: had no effect
Hepatic GSSG, effect [5]: had no effect
Hepatic concentration of FFAs, effect [5]: had no effect
Hepatic concentration of HETEs (11[R]‐, 12‐, 15[S] isomers), effect [5]: significant increase
Hepatic concentration of arachidonic acid, effect [5]: had no effect
Hepatic concentration of bile acids, effect [5]: had no effect
Hepatic concentration of ceramides, effect [5]: had no effect
Hepatic concentration of diacylglycerols (DAGs), effect [5]: had no effect
Fibrosis, effect ([6]; 20 weeks): no change
Number of inflammatory cell aggregates, change versus control ([6]; 20 weeks): −67%
Serum amyloid A, change versus control ([6]; 20 weeks): −46%
Hepatic cholesterol ester, effect ([6]; 20 weeks, biochemical analysis of intrahepatic lipids): significant reduction
Hepatocellular hypertrophy, change versus control [6, 7]: did not significantly affect
Microvesicular steatosis, change versus control [6, 7]: did not significantly affect
Serum amyloid A ([6]; after 20 weeks of treatment, control 29.8 ± 5.0, mean ± SEM): 16.1 ± 3.3
Plasma monocyte chemoattractant protein 1 ([6]; after 20 weeks of treatment, control 111.5 ± 17.1, mean ± SEM): 65.1 ± 5.1
Body weight, change versus control ([6]; week 16 and 20, data not shown): did not significantly increase

CC(C)OC(=O)C(C)(C)Oc1ccc(C(=O)c2ccc(Cl)cc2)cc1 [fenofibrate]
Plasma adiponectin, increase versus control ([1]; after 4 weeks of treatment): neither fenofibrate nor icosabutate affected
Plasma insulin, change versus control ([1]; after 4 weeks of treatment): less pronounced
Reduction of blood glucose AUC (0‐120 minutes) in oral glucose tolerance test ([1]; after 5 weeks of treatment, 2 g/kg glucose, 4-hour fasted): less potent effect
Glucose metabolism, effect [1]: also improved glucose metabolism
